In ChEMBL document CHEMBL2440010, “Click chemistry based synthesis of dopamine D4 selective receptor ligands for the selection of potential PET tracers” (Bioorg Med Chem Lett, 2013):
The source made the active and inactive calls. The rule behind the calls is not given here.

Key:
D(2) dopamine receptor [1] = biological target: T1, D(2) dopamine receptor (Homo sapiens, UniProt P14416); assay: Displacement of [3H]spiperone from human D2long receptor expressed in CHO cells; format: cell-based
In short: (§1)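 Competition binding against [3H]spiperone on cloned human receptors (D2long, D2short, D3, D4.4) stably expressed in CHO cells. Ki values were taken from two to four independent experiments, each run in triplicate.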

D(2) dopamine receptor [2] = biological target: T1, D(2) dopamine receptor; assay: Displacement of [3H]spiperone from human D2short receptor expressed in CHO cells; format: cell-based; in short: as §1
[3] = Displacement of [3H]ketanserin from 5-HT2 in pig cerebral cortex; format: tissue-based, Sus scrofa
[4] = Displacement of [3H]WAY100635 from 5-HT1A in pig cerebral cortex; format: tissue-based, Sus scrofa
In short: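 Porcine cortical membranes were used with selective radioligands: [3H]WAY100635 for 5-HT1A, [3H]ketanserin for 5-HT2 and [3H]prazosin for α1. Ki values were taken from two to four independent experiments, each run in triplicate.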

D(4) dopamine receptor = biological target: T2, D(4) dopamine receptor (Homo sapiens, UniProt P21917); assay: Displacement of [3H]spiperone from human D4.4 receptor expressed in CHO cells; format: cell-based; in short: as §1
T2 sequence (P21917 whole entry): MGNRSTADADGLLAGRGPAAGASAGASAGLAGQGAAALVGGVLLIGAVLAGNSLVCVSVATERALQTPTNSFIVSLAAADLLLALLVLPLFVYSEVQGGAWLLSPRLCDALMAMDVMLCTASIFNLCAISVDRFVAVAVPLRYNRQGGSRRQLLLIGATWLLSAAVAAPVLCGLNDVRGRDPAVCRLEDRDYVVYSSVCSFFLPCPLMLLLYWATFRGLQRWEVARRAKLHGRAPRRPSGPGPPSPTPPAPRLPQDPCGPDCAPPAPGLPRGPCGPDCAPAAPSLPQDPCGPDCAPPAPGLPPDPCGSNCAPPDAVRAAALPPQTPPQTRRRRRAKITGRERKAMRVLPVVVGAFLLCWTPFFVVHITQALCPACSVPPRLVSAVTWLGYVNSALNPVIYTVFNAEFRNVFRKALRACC

D(3) dopamine receptor = D(3) dopamine receptor (Homo sapiens, UniProt P35462); assay: Displacement of [3H]spiperone from human D3 receptor expressed in CHO cells; format: cell-based; in short: as §1
Sequence of D(3) dopamine receptor (P35462 whole entry): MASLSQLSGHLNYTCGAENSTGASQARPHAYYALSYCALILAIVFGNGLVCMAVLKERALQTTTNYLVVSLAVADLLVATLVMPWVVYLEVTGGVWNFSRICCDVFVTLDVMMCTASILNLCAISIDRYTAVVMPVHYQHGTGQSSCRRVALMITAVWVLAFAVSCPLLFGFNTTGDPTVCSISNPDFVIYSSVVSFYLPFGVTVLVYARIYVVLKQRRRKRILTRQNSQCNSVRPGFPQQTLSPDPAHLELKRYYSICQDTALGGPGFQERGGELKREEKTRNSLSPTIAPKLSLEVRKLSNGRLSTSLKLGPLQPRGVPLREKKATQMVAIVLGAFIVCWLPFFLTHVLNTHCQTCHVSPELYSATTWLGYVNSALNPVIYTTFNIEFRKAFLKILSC

D(1A) dopamine receptor = D(1A) dopamine receptor (Sus scrofa, UniProt P50130); assay: Displacement of [3H]SCH23390 from D1 receptor in pig striatal membrane; format: cell membranes, Striatum
Sequence of D(1A) dopamine receptor (P50130 whole entry): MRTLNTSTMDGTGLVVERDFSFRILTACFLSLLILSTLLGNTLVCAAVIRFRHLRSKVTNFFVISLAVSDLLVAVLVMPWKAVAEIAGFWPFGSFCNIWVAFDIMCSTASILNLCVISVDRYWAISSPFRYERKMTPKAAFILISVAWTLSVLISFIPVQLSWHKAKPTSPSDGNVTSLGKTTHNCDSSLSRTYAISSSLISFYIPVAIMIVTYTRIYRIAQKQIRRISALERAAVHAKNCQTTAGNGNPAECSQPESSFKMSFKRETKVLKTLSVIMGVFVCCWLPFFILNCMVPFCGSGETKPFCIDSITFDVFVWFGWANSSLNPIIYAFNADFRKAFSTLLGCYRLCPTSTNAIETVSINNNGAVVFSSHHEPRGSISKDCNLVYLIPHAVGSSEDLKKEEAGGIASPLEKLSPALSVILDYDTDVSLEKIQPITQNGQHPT
In short: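 D1 binding on porcine striatal membrane preparations, displacing the D1-selective antagonist [3H]SCH23390. Ki values were taken from two to four independent experiments, each run in triplicate.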

[5] = biological target: T3, D(4) dopamine receptor (Homo sapiens) (UniProt P21917); assay: Antagonist activity at human D4.4 receptor expressed in CHO10001 cells assessed as [3H]thymidine incorporation preincubated at 63 nM for 20 hrs before [3H]thymidine addition by mitogenesis assay; format: cell-based
T3 sequence (whole entry): T2 sequence (P21917 whole entry)

[6] = biological target: T3, D(4) dopamine receptor (Homo sapiens); assay: Partial agonist activity at human D4.4 receptor expressed in CHO10001 cells assessed as [3H]thymidine incorporation preincubated at 63 nM for 20 hrs before [3H]thymidine addition by mitogenesis assay; format: cell-based

T1 sequence (P14416 whole entry): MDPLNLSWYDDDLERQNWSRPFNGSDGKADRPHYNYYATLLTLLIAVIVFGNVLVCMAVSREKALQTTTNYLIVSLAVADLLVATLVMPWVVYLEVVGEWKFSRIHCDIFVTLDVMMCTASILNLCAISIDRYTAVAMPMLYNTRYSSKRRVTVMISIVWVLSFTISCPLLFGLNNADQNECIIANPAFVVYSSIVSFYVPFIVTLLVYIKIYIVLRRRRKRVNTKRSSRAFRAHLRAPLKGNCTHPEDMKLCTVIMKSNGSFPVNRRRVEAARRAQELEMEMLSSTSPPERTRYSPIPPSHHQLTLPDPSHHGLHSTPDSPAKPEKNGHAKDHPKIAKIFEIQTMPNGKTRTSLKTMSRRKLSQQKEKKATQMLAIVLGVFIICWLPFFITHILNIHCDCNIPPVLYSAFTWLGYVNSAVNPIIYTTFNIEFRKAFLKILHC

Row | Ki (D(2) dopamine receptor [1]) | Ki (D(2) dopamine receptor [2]) | Ki [3] | Ki [4] | Ki (D(4) dopamine receptor) | Ki (D(3) dopamine receptor) | Ki (D(1A) dopamine receptor) | Activity [5] | Activity [6] | SMILES
1 | 440 nM | 770 nM | 9000 nM | 480 nM | 16 nM | 2900 nM | 3600 nM |  |  | COc1ccccc1N1CCN(Cc2cn(-c3ccc(OCCCOCCF)cc3)nn2)CC1
2 | 4100 nM | 1500 nM | 7800 nM | 650 nM | 32 nM | 5700 nM | 16000 nM |  |  | COc1ccccc1N1CCN(Cc2cn(-c3ccc(OCCCOC4O[C@H](CO)[C@@H](O)[C@H](O)[C@H]4F)cc3)nn2)CC1 (stereo not given in full)
3 | 340 nM | 520 nM |  | 420 nM | 5.1 nM | 2800 nM | 38000 nM | Active |  | COc1ccccc1N1CCN(Cc2cn(-c3ccc(OCCCF)cc3)nn2)CC1
4 | 1600 nM | 18000 nM | 10000 nM | 420 nM | 14 nM | 17000 nM | 45000 nM |  | 27% | COc1ccccc1N1CCN(Cc2cn(-c3ccc(OCCF)cc3)nn2)CC1
5 | 2700 nM | 2900 nM | 8200 nM | 560 nM | 100 nM | 200 nM | 43000 nM |  |  | COc1ccccc1N1CCN(Cc2cn(-c3ccc(OCCOCCOCCF)cc3)nn2)CC1

The remaining lines, values behind:

Row | SMILES | Ki (D(2) dopamine receptor [1]) | Ki (D(2) dopamine receptor [2]) | Ki [3] | Ki [4] | Ki (D(4) dopamine receptor) | Ki (D(3) dopamine receptor) | Ki (D(1A) dopamine receptor) | Activity [5] | Activity [6]
6 | COc1ccccc1N1CCN(Cc2cn(CCOCCF)nn2)CC1 | 1600 nM | 750 nM | 27000 nM | 240 nM | 23 nM | 1700 nM |  |  | 
7 | COc1ccccc1N1CCN(Cc2cn(CCCCCCF)nn2)CC1 | 460 nM | 560 nM | 6400 nM | 54 nM | 20 nM | 800 nM | 26000 nM |  | 
8 | COc1ccccc1N1CCN(Cc2cn(CCOCCOCCOCCF)nn2)CC1 | 8300 nM | 4700 nM | 18000 nM | 770 nM | 680 nM | 7600 nM | 60000 nM |  | 
9 | COc1ccccc1N1CCN(Cc2cn([C@@H]3O[C@H](CF)[C@@H](O)[C@H](O)[C@H]3O)nn2)CC1 | 24000 nM | 51000 nM |  | 18000 nM | 340 nM |  | 77000 nM |  | 
10 | COc1ccccc1N1CCN(Cc2cn(CCOCCOCCF)nn2)CC1 | 7700 nM | 3400 nM | 23000 nM | 870 nM | 150 nM | 5100 nM | 30000 nM |  | 
11 | COc1ccccc1N1CCN(Cc2cn([C@@H]3O[C@H](CO)[C@@H](O)[C@H](O)[C@H]3F)nn2)CC1 | 23000 nM | 42000 nM | 38000 nM | 12000 nM | 500 nM | 17000 nM | 54000 nM |  | 
